Calls of active or inactive are those of the source. No cut-off for these calls is given here.

Our source for the Activity values is ChEMBL document CHEMBL1138474, “Modulation of the transient receptor potential vanilloid channel TRPV4 by 4alpha-phorbol esters: a structure-activity study” (J Med Chem, 2009).

The target in experiment [1] is T1, Transient receptor potential cation channel subfamily V member 2 (Homo sapiens) (UniProt Q9Y5S1).
T1 sequence (whole entry): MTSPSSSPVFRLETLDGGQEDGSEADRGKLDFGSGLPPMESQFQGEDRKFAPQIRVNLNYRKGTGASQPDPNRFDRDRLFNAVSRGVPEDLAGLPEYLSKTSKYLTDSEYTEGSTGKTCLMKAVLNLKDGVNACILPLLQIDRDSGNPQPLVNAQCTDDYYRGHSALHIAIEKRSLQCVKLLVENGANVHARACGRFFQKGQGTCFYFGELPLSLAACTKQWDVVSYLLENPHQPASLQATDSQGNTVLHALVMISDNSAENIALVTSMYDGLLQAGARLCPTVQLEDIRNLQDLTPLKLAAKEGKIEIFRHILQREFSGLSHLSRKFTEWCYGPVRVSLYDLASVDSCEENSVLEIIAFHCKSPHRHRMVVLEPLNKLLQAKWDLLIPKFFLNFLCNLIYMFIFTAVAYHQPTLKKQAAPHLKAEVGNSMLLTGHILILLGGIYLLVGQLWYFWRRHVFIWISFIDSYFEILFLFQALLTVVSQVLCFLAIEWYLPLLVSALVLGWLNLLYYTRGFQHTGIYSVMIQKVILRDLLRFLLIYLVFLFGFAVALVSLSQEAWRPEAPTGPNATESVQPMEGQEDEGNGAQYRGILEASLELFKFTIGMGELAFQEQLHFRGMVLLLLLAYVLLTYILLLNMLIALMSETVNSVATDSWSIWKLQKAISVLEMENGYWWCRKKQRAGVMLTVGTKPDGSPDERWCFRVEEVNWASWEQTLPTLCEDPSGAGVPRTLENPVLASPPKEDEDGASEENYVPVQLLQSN
The experiment is described as follows: Activation of TRPV2 expressed in HEK293 cells assessed as increase in intracellular calcium concentration. Format: cell-based. The essentials:
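HEK293 cells grown in DMEM with 10% human serum at 37 °C/10% CO2 and transfected with the TRPV channel. Cells were loaded with 4 µM Fura-2 AM for 30 min at 37 °C and perfused with Krebs buffer (1.5 mM CaCl2, pH 7.4). Read-out is single-cell 340/380 nm fura-2 ratio imaging against nontransfected cells.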

Experiment [2] concerns the target Transient receptor potential cation channel subfamily V member 4 (Mus musculus) (UniProt Q9EPK8). The experiment is described as follows: Activation of mouse wild type TRPV4 expressed in HEK293 cells assessed as outward-inward rectifying current density at 500 nM at a holding potential of 100 mV by whole cell patch-clamp assay in presence of calcium. It is filed as cell-based. Summed up:
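Whole-cell patch clamp was run on mTRPV4-transfected HEK293 cells using ramps from -100 to +100 mV. Bath (mM): 150 NaCl, 6 CsCl, 1 MgCl2, 5 CaCl2, 10 glucose, 10 HEPES, pH 7.4. Pipette (mM): 20 CsCl, 100 aspartate, 1 MgCl2, 10 HEPES, 4 Na-ATP, 10 BAPTA, free Ca2+ buffered to 200 nM, pH 7.4. Agonist was added to the bath. Five cells, >2 transfections.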

The target is the same in experiment [3]. The experiment is described as follows: Activation of mouse wild type TRPV4 expressed in HEK293 cells assessed as increase in intracellular calcium concentration at 500 nM.

Chain of Transient receptor potential cation channel subfamily V member 4 (Mus musculus) (Q9EPK8 whole entry): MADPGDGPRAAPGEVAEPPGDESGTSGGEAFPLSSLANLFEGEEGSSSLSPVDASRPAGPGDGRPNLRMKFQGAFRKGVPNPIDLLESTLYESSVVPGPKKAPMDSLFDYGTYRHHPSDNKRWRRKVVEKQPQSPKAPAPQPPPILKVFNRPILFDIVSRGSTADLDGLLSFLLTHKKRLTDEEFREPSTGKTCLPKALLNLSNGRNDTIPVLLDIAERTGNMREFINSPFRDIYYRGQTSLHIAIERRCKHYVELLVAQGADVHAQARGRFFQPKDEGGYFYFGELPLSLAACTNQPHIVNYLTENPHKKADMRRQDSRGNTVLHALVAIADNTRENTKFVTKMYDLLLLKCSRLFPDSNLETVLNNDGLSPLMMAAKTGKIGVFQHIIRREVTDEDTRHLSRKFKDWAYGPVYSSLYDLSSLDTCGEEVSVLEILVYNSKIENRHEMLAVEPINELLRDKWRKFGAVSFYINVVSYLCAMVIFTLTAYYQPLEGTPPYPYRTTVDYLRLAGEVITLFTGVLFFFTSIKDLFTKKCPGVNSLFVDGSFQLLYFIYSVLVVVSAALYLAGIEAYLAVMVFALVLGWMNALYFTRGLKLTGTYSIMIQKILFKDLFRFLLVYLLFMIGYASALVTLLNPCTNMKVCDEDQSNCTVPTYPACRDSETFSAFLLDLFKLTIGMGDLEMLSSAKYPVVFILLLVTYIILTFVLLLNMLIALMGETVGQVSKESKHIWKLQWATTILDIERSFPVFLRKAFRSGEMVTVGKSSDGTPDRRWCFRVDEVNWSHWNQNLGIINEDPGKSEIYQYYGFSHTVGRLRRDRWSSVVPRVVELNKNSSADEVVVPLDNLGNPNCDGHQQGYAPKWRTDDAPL

As to `CCCCCCCCCC(=O)O[C@@H]1[C@@H](C)[C@]2(O)[C@@H]3C4C([C@H]2[C@@H]2C(C)(C)[C@]12OC(=O)CCCCCCCCC)C1(CO)C[C@H]3C(=O)C41C` (stereo partly drawn), the outcome in experiment [1] was inactive. Further, in experiment [2], the Activity was found to be 505. Further, the result in experiment [3] was Active.
